Screens from PubChem.
Jurkat tox 60K = cytotoxicity toward Jurkat T cells, primary screen, cytotoxicity control, cell-based, Jurkat E6.1, 60K MLSMR library; AID 463, 2006; inhibition, % at 4 µM; Jurkat E6.1 viability, ATP luminescence, 48 h; actives 1.2% (n = 56,000);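 active means inhibition above the mean inhibition of all tested compounds plus 3 SD, cut at about 28% in these data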
Ecoli tolC = growth inhibitors of E. coli tolC mutant, primary screen, strain BW25113 ΔtolC::kan, 384-well. OD615. growth inhibition, % at 10 µM (by protocol). actives 2.2% (n = 65,000);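 active means growth inhibition at or above a cutoff equal to the mean over every tested compound plus 3 SD, cut at about 60% in these data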;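 further: growth measured after 20 h incubation at 37 °C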
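Test system – E. coli BW25113 ΔtolC::kan, tolC deletion mutant strain · Detection – OD at 615 nm · Buffer or medium – LB with kanamycin 50 µg/mL · Times – 20 h compound exposure of bacteria at 37 °C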
H69AR inhibit = proliferation blockers of H69AR lung cancer cells, primary screen, cell-based, human, 86K library; H69AR lung tumor viability, ATP luminescence, 72 h; stronger effect = lower value; viability, % at 10 µM; actives 6% (n = 85,000); AID 598, 2007;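 active means viability at or below 40%; inactive means viability above 40%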;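 further: multidrug resistant small cell line overexpressing MRP-1 efflux transporter; 100% = mean luminescence of untreated control wells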
HUVEC prolif 384 = inhibitors of HUVEC proliferation, primary screen, cell-based, 384-well; CellTiter-Glo luminescence, 72 h; stronger effect = lower value; viability, % at 10 µM (by protocol); actives 1.1% (n = 86,000);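 active means viability at or below 30%; inactive means viability above 30%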;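 further: 100% = median luminescence of DMSO-only cell control wells on each plate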
Lung fibro prol = antiproliferative effect on LL 47 fibroblasts – human, LL 47 cells, CellTiter-Glo luminescence, primary screen; LL 47 human lung fibroblast viability, ATP luminescence; stronger effect = lower value; viability, % at 10 µM; actives 1.1% (n = 85,000); AID 719, 2007;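 active means viability at or below 50% in the single dose screen; inactive means viability above 50%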;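 further: compound exposure lasted 72 h before the ATP readout; 100% = median luminescence of untreated cell-only wells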
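Times – overnight cell rest, 72 h compound treatment at 37 °C · Test system – human lung fibroblast line LL 47, low passage · Amount – 1,150 cells in each well · Controls – cell-only wells, no compound · Doses – 0.1% DMSO in all compound wells · Measured by – CellTiter-Glo luminescence · Buffer or medium – IMEM plus 15% FBS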
Ecoli WT expand = growth inhibitors of wild-type E. coli, primary screen, strain BW25113, expanded library, OD600. OD600 absorbance. AID 710, 2007. actives 0.15% (n = 98,000). growth inhibition, % at 100 µM;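 active means growth inhibition above about 50% at one test dose, limit read from the data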;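 further: growth measured after 20 h incubation at 37 °C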
* marks the source's active call; other numbers are inactive results; x = no result given. In the library only some 6.4% were active in any assay of this set; here they are far more common.

SMILES | Jurkat tox 60K | Ecoli tolC | H69AR inhibit | HUVEC prolif 384 | Lung fibro prol | Ecoli WT expand
Cc1ccc(NC(=S)NC(NC(=O)c2ccco2)C(Cl)(Cl)Cl)cc1 (centres undefined) | x | x | 22* | 84 | 96 | 23
N#Cc1c(-c2ccco2)cc(-c2ccccn2)nc1N | 1 | 26 | 35* | 86 | 88 | 4
CC(=O)OC(Cn1nc(C)cc1C)c1ccccc1 (centres undefined) | -7 | -32 | 98 | 102 | 101 | 7
CCCNCc1cc(OCC)c(OCC(N)=O)cc1Br | -5 | 4 | 94 | 88 | 101 | -5
COc1cccc(-c2nnc(Nc3nc4c(F)cccc4s3)o2)c1 | 8 | 22 | 50 | 16* | 87 | -20
CCN=c1scc(-c2ccc3c(c2)NC(=O)CO3)n1N=C1CCCC1 | 36* | 13 | 76 | 72 | 109 | -4
O=C1CC2(CON=C2c2ccc(F)cc2)C(=O)N1c1ccc(F)cc1 (centres undefined) | -7 | -22 | 100 | 93 | 105 | 4
CSc1ccc(-c2nnn(CC(=O)NCc3ccccc3)n2)cc1 | x | 4 | 25* | 70 | 92 | -4
O=C(Nc1cccnc1)c1ccc(COc2ccccc2Cl)o1 | x | x | 60 | 45 | 80 | -5
O=c1[nH]c2cc3c(cc2cc1CN(Cc1cccnc1)Cc1nnnn1Cc1ccco1)OCCO3 | x | x | x | x | x | 4
CCCCOc1ccc(C(=O)Nc2ccncc2)cc1 | 91* | 40 | 55 | 71 | 91 | 3
COc1ccc(N2CCN(C(=O)CSc3ccccc3N)CC2)cc1 | -2 | 7 | 56 | 88 | 98 | 1
CC(Oc1ccc(Cl)cc1Cl)C(=O)Nc1ccncc1 (centres undefined) | 44* | 12 | 34* | 81 | 83 | 14
Cc1cc2cc(CN(Cc3ccco3)C(=O)NCc3ccccc3)c(=O)[nH]c2cc1C | -3 | 36 | 77 | 97 | 95 | -8
COc1cc(C2C(C#N)=C(N)Oc3cc(N)ccc32)cc(OC)c1OC (centres undefined) | x | 9 | 29* | 52 | 51 | 2
CS(=O)(=O)Nc1ccccc1C(=O)c1ccccc1 | -2 | -4 | 94 | 110 | 104 | 2
COc1ccccc1C(c1nnnn1Cc1ccccc1)N1CCN(C2CCCC2)CC1 (centres undefined) | x | x | 76 | 88 | 90 | x
CN1CCN(S(=O)(=O)c2ccc(NC(=O)Nc3cccc(Cl)c3)cc2)CC1 | 6 | 33 | 35* | 3.2* | 83 | 30
Cc1ccc(-c2nnc(N3CCN(c4ccccn4)CC3)c3ccccc23)cc1 | 3 | 100* | 47 | 53 | 83 | -4
O=C(COc1ccc([N+](=O)[O-])cc1)N/N=C/c1ccccn1 | x | x | x | x | x | 1
COc1cccc(-n2c(SCC(=O)Nc3cc(C)on3)nc3c([nH]c4ccccc43)c2=O)c1 | 5 | 25 | 92 | 79 | 78 | -14
CCOc1cc(C#N)c(NC(=O)c2ccco2)cc1OCC | 79* | -31 | 31* | 57 | 80 | 2
Oc1ccccc1/C=N/Nc1nccnc1Cl | x | x | 43 | 59 | 32* | 38
Cc1ccc2c(c1)c1c(n2C)-c2[nH]ncc2CC1 | x | x | 63 | 61 | 103 | x
O=C(COc1ccc(S(=O)(=O)N2CCOCC2)cc1)Nc1ccc2c(c1)OCCO2 | -2 | 9 | x | 94 | 92 | -12
COCCOC(=O)c1[nH]c2c(c1C)C(=O)CC(c1cc(OC)ccc1OC)C2 (centres undefined) | 65* | -10 | x | x | x | 0
CCn1c(-c2ccc(N(C)C)cc2)nc2ccccc21 | 50* | 33 | 102 | 78 | 91 | 15
Cc1ccc(S(=O)(=O)N2CCC(n3nnc4cc(C)ccc43)CC2)cc1 | x | x | 88 | 84 | 89 | x
